From ChEMBL document CHEMBL4665639, “N-Benzylanilines as Fatty Acid Synthesis Inhibitors against Biofilm-related Methicillin-resistant Staphylococcus aureus” (ACS Med Chem Lett, 2019)
≈ marks a conversion by molar mass, not a printed value. Calls of active or inactive are those of the source. No cut-off for these calls is given here.

How the values were obtained:
Staphylococcus aureus [1] = test: Inhibition of Staphylococcus aureus ATCC 6538 fabI expressed in Escherichia coli BL21 (DE3) assessed as oxidation of NADPH to NADP+ using trans-2-octenoyl CoA as substrate incubated for 2 hrs in presence of NADPH by spectrophotometric analysis
Candida albicans = test: Antifungal activity against Candida albicans assessed as fungal growth inhibition after 24 hrs by CLSI protocol based broth microdilution assay; format: functional
Enterococcus faecium = test: Antibacterial activity against Enterococcus faecium assessed as bacterial growth inhibition after 24 hrs by CLSI protocol based broth microdilution assay; format: functional
Pseudomonas aeruginosa = test: Antibacterial activity against Pseudomonas aeruginosa assessed as bacterial growth inhibition after 24 hrs by CLSI protocol based broth microdilution assay; format: functional
Candida tropicalis = test: Antifungal activity against Candida tropicalis assessed as fungal growth inhibition after 24 hrs by CLSI protocol based broth microdilution assay; format: functional
Staphylococcus aureus [2] = test: Antibacterial activity against methicillin-resistant Staphylococcus aureus assessed as bacterial growth inhibition after 24 hrs by CLSI protocol based broth microdilution assay; format: functional
Staphylococcus aureus [3] = test: Antibacterial activity against Staphylococcus aureus assessed as bacterial growth inhibition after 24 hrs by CLSI protocol based broth microdilution assay; format: functional
Escherichia coli = test: Antibacterial activity against Escherichia coli assessed as bacterial growth inhibition after 24 hrs by CLSI protocol based broth microdilution assay; format: functional
Staphylococcus aureus [4] = test: Antibiofilm activity against methicillin-resistant Staphylococcus aureus ATCC 43300 assessed as reduction in biofilm biomass at 0.5 to 4 mg/L after 24 hrs by MTT assay; format: functional, organism-based; conditions: dose mg/L 0.5-4, time 24.0 hrs
Procedure, shortened: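 Biofilm growth of MRSA ATCC 43300 measured in the presence of compound in cultivation plates, with a DMSO control. Significance of control vs treated is given at p < 0.05, 0.01 and 0.001.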

Bacillus cereus = test: Antibacterial activity against Bacillus cereus assessed as bacterial growth inhibition after 24 hrs by CLSI protocol based broth microdilution assay; format: functional

Structure (SMILES) | inhibition (Staphylococcus aureus [1]) | MIC (Candida albicans) [µg/mL] | MIC (Enterococcus faecium) [µg/mL] | MIC (Pseudomonas aeruginosa) [µg/mL] | MIC (Candida tropicalis) [µg/mL] | MIC (Staphylococcus aureus [2]) [µg/mL] | MIC (Staphylococcus aureus [3]) [µg/mL] | MIC (Escherichia coli) [µg/mL] | Activity (Staphylococcus aureus [4]) | MIC (Bacillus cereus) [µg/mL] | Activity (Staphylococcus aureus [2]) | Activity (Staphylococcus aureus [3])
Oc1ccc(Br)cc1CNc1cc(C(F)(F)F)ccc1Cl | Active | ≥ 64 | ≤ 2 | ≥ 64 | ≥ 64 | 1 (≈ 2.63 µM) | 2 (≈ 5.25 µM) | ≥ 64 | Active | ≤ 2 | – | –
Oc1ccc(Cl)cc1CNc1ccc(OC(F)(F)F)cc1 | – | ≥ 64 | – | ≥ 64 | ≥ 64 | – | – | ≥ 64 | – | – | – | –
Oc1ccc(Cl)cc1/C=N\c1cc(C(F)(F)F)ccc1F | – | ≥ 64 | – | ≥ 64 | ≥ 64 | – | – | ≥ 64 | – | – | – | –
Oc1c(Br)cc(Cl)cc1CNCCc1ccc(F)cc1 | – | ≥ 64 | – | ≥ 64 | ≥ 64 | – | – | ≥ 64 | – | – | – | –
Oc1c(Br)cc(Br)cc1CNc1cccc(C(F)(F)F)c1 | Active | ≥ 64 | ≤ 2 | ≥ 64 | ≥ 64 | – | ≤ 2 | ≥ 64 | Active | ≤ 2 | – | –
Oc1c(Br)cc(Cl)cc1CNc1cccc(C(F)(F)F)c1 | Active | ≥ 64 | ≤ 2 | ≥ 64 | ≥ 64 | – | ≤ 2 | ≥ 64 | Active | ≤ 2 | – | –
C[C@@H]1[C@H](O)[C@@H](C)/C=C/C=C/C=C/C=C/C=C/C=C/C=C/[C@H](O[C@@H]2O[C@H](C)[C@@H](O)[C@H](N)[C@@H]2O)C[C@@H]2O[C@](O)(C[C@@H](O)C[C@@H](O)[C@H](O)CC[C@@H](O)C[C@@H](O)CC(=O)O[C@H]1C)C[C@H](O)[C@H]2C(=O)O [AMPHOTERICIN B] | – | ≥ 64 | – | ≥ 64 | ≥ 64 | – | – | ≥ 64 | – | – | – | –
Oc1ccc(Br)cc1/C=N\c1cc(C(F)(F)F)ccc1Cl | – | ≥ 64 | – | ≥ 64 | ≥ 64 | – | – | ≥ 64 | – | – | – | –
Oc1c(Br)cc(Br)cc1/C=N\c1cc(C(F)(F)F)ccc1F | – | ≥ 64 | – | ≥ 64 | ≥ 64 | – | – | ≥ 64 | – | – | inactive | inactive
CC1COc2c(N3CCN(C)CC3)c(F)cc3c(=O)c(C(=O)O)cn1c23 (configuration not stated) [OFLOXACIN] | – | ≥ 64 | – | ≥ 64 | ≥ 64 | – | – | ≥ 64 | – | – | – | –
Oc1c(Br)cc(Cl)cc1CNCCc1ccc(Br)cc1 | – | ≥ 64 | – | ≥ 64 | ≥ 64 | – | – | ≥ 64 | – | – | – | –
Oc1ccc(Br)cc1CNc1cc(C(F)(F)F)ccc1F | – | ≥ 64 | – | ≥ 64 | ≥ 64 | 16 (≈ 43.9 µM) | 16 (≈ 43.9 µM) | ≥ 64 | – | – | – | –
Oc1ccc(Cl)cc1CNc1cc(C(F)(F)F)ccc1Cl | Active | ≥ 64 | ≤ 2 | ≥ 64 | ≥ 64 | 1 (≈ 2.97 µM) | 1 (≈ 2.97 µM) | ≥ 64 | Active | ≤ 2 | – | –
Oc1c(Br)cc(Br)cc1/C=N\c1cc(C(F)(F)F)ccc1Cl | – | ≥ 64 | – | ≥ 64 | ≥ 64 | – | – | ≥ 64 | – | – | inactive | inactive
Oc1c(Br)cc(Br)cc1/C=N\c1cccc(C(F)(F)F)c1 | – | ≥ 64 | – | ≥ 64 | ≥ 64 | – | – | ≥ 64 | – | – | inactive | inactive
Oc1c(Br)cc(Cl)cc1/C=N\CCc1ccc(F)cc1 | – | ≥ 64 | – | ≥ 64 | ≥ 64 | – | – | ≥ 64 | – | – | – | –
Oc1cccc(NCc2cc(Cl)cc(Br)c2O)c1 | – | ≥ 64 | – | ≥ 64 | ≥ 64 | – | – | ≥ 64 | – | – | – | –
CN(C)[C@@H]1C(O)=C(C(N)=O)C(=O)[C@@]2(O)C(O)=C3C(=O)c4c(O)cccc4[C@@](C)(O)[C@H]3C[C@@H]12 [TETRACYCLINE] | – | ≥ 64 | – | ≥ 64 | ≥ 64 | – | – | ≥ 64 | – | – | – | –

Structure (SMILES) | inhibition (Staphylococcus aureus [1]) | MIC (Candida albicans) [µg/mL] | MIC (Enterococcus faecium) [µg/mL] | MIC (Pseudomonas aeruginosa) [µg/mL] | MIC (Candida tropicalis) [µg/mL] | MIC (Staphylococcus aureus [2]) [µg/mL] | MIC (Staphylococcus aureus [3]) [µg/mL] | MIC (Escherichia coli) [µg/mL] | Activity (Staphylococcus aureus [4]) | MIC (Bacillus cereus) [µg/mL] | Activity (Staphylococcus aureus [2]) | Activity (Staphylococcus aureus [3])
Oc1ccc(Cl)cc1/C=N\c1cc(C(F)(F)F)ccc1Cl | – | ≥ 64 | – | ≥ 64 | ≥ 64 | – | – | ≥ 64 | – | – | – | –
Oc1ccc(NCc2cc(Br)cc(Br)c2O)cc1 | – | ≥ 64 | – | ≥ 64 | ≥ 64 | – | – | ≥ 64 | – | – | – | –
Oc1c(Cl)cc(Cl)cc1CNc1cc(C(F)(F)F)ccc1Cl | Active | ≥ 64 | ≤ 2 | ≥ 64 | ≥ 64 | – | ≤ 2 | ≥ 64 | Active | ≤ 2 | – | –
Oc1cc(Cl)ccc1Oc1ccc(Cl)cc1Cl [TRICLOSAN] | – | ≥ 64 | – | ≥ 64 | ≥ 64 | – | – | ≥ 64 | – | – | – | –
Oc1c(Cl)cc(Cl)cc1/C=N\c1cc(C(F)(F)F)ccc1Cl | – | ≥ 64 | – | ≥ 64 | ≥ 64 | – | – | ≥ 64 | – | – | – | –
Oc1c(Br)cc(Br)cc1CNc1cc(C(F)(F)F)ccc1Cl | Active | ≥ 64 | ≤ 2 | ≥ 64 | ≥ 64 | 1 (≈ 2.18 µM) | 1 (≈ 2.18 µM) | ≥ 64 | Active | ≤ 2 | – | –
Oc1ccc(Br)cc1/C=N\c1cccc(OC(F)(F)F)c1 | – | ≥ 64 | – | ≥ 64 | ≥ 64 | – | – | ≥ 64 | – | – | – | –
Oc1ccc(Cl)cc1CNc1cc(C(F)(F)F)ccc1F | – | ≥ 64 | – | ≥ 64 | ≥ 64 | 32 (≈ 100 µM) | 4 (≈ 12.5 µM) | ≥ 64 | – | – | – | –
Oc1c(Br)cc(Br)cc1CNc1cc(C(F)(F)F)ccc1F | – | ≥ 64 | – | ≥ 64 | ≥ 64 | 4 (≈ 9.03 µM) | 4 (≈ 9.03 µM) | ≥ 64 | – | – | – | –
Oc1ccc(Br)cc1CNc1cccc(OC(F)(F)F)c1 | – | ≥ 64 | – | ≥ 64 | ≥ 64 | – | – | ≥ 64 | – | – | – | –
Oc1c(Br)cc(Cl)cc1/C=N\CCc1ccc(Br)cc1 | – | ≥ 64 | – | ≥ 64 | ≥ 64 | – | – | ≥ 64 | – | – | – | –
Oc1c(Br)cc(Cl)cc1/C=N\c1cc(C(F)(F)F)ccc1Cl | – | ≥ 64 | – | ≥ 64 | ≥ 64 | – | – | ≥ 64 | – | – | – | –
Oc1ccc(Br)cc1/C=N\c1cc(C(F)(F)F)ccc1F | – | ≥ 64 | – | ≥ 64 | ≥ 64 | – | – | ≥ 64 | – | – | – | –
Oc1cccc(/N=C\c2cc(Cl)cc(Br)c2O)c1 | – | ≥ 64 | – | ≥ 64 | ≥ 64 | – | – | ≥ 64 | – | – | – | –
Oc1ccc(Cl)cc1/C=N\c1ccc(OC(F)(F)F)cc1 | – | ≥ 64 | – | ≥ 64 | ≥ 64 | – | – | ≥ 64 | – | – | – | –
Oc1c(Br)cc(Cl)cc1/C=N\c1cccc(C(F)(F)F)c1 | – | ≥ 64 | – | ≥ 64 | ≥ 64 | – | – | ≥ 64 | – | – | – | –
Oc1ccc(/N=C\c2cc(Br)cc(Br)c2O)cc1 | – | ≥ 64 | – | ≥ 64 | ≥ 64 | – | – | ≥ 64 | – | – | inactive | inactive
